T cruzi growth-1 = T. cruzi proliferation inhibition; AID 624255; 5.9% of 77,000 active; inhibition, % at 8.34 µM; T. cruzi beta-gal in NIH3T3, GalScreen luminescence, 90 h;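 active = mean inhibition above about 93%, with at least 55% of replicates each passing it, limit read from the data, passing the limit was not always enough; inconclusive = only one of those two conditions holds; inactive = neither condition holds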
IDH1 R132H inh = inhibitors of human IDH1 R132H; O75874; IDH1 R132H reductase, diaphorase/resazurin fluorescence, 60 min; inhibition, % at 10 µM; 0.18% of 70,000 active; AID 624101; in the data active = inhibition above about 34%; inconclusive = no clear call, values can overlap the other calls; inactive = below about 11%
Target sequence (O75874 whole entry R132H): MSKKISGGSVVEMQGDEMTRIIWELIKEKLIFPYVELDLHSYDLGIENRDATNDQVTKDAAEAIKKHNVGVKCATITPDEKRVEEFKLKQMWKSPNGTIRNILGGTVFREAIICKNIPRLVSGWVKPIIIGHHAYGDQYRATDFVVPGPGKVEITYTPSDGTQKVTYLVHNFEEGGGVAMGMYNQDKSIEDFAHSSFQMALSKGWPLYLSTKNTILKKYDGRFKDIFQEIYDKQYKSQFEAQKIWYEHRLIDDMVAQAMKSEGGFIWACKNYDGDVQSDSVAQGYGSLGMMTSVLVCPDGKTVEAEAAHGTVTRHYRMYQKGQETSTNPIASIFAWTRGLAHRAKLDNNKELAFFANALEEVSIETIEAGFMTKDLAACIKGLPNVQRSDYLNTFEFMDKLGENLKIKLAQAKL
GASC1 inh = KDM4C (human) demethylase inhibition; inhibition, % at 12.5 µM; 0.15% of 96,000 active; AID 720574; GST-KDM4C 2-372, H3K9me3 peptide, LANCE TR-FRET; Q9H3R0;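 active = mean replicate inhibition above about 25%, with at least 55% of replicates also reaching it, limit read from the data, passing the limit was not always enough; inconclusive = only one of those two conditions met; inactive = neither condition met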
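Compound: one test concentration per compound; Material: GST-GASC-1 enzyme fragment 2-372; Amount: GASC-1 enzyme at 10 nM final in reaction; Also added: H3K9me3 peptide substrate, Fe(II), 2-oxoglutarate; Technique: LANCE TR-FRET; Times: 30 min demethylation and 1 h detection at room temperature.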
T cruzi growth-2 = inhibitors of T. cruzi proliferation. shares compounds with T cruzi growth-1. T. cruzi beta-gal in NIH3T3, GalScreen luminescence, 90 h. inhibition, % at 8.35 µM. 72% of 5,600 active. AID 651739;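 active = mean replicate inhibition above about 95% and at least 55% of replicates individually reaching it, limit read from the data; inconclusive = only one of the two criteria is met; inactive = neither criterion is met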
T cruzi growth-3 = Trypanosoma cruzi proliferation inhibition; 21% of 5,600 active; inhibition, % at 2.09 µM; T. cruzi beta-gal in NIH3T3, GalScreen luminescence, 90 h; shares compounds with T cruzi growth-1;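 active = mean inhibition above about 95%, with at least 55% of replicates also reaching it, limit read from the data; inconclusive = meets just one of the two conditions; inactive = meets neither condition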
NIH3T3 tox = cytotoxicity in mouse NIH/3T3 fibroblasts | 14% of 5,600 active | NIH/3T3 viability, CellTiter-Glo ATP luminescence, 90 h | shares compounds with T cruzi growth-1 | cytotoxicity (signal decrease), % at 8.35 µM | AID 651742;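 active = mean signal decrease across replicates above about 35% based on untreated-well scatter, with enough replicates individually passing, limit read from the data; inconclusive = no rule stated though some were filed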
3T3 cytotox 2 = cytotoxicity in mouse NIH/3T3 fibroblasts; AID 651744; NIH/3T3 viability, CellTiter-Glo ATP luminescence, 90 h; 56% of 5,600 active; inhibition, % at 24.9 µM; shares compounds with T cruzi growth-1;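 active = mean loss of cell viability signal at or above a set limit, and enough replicates individually reaching it; inconclusive = meets only the mean limit or only the replicate share; inactive = meets neither condition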
Numbers stand for hits; 0 = inactive; ? = inconclusive; - = no result given. The full list was thinned out, with hits kept by preference.

SMILES	T cruzi growth-1	IDH1 R132H inh	GASC1 inh	T cruzi growth-2	T cruzi growth-3	NIH3T3 tox	3T3 cytotox 2
O=C1CC(CSc2nnnn2-c2ccccc2)=NN1	-	0	-	-	-	-	-
Cc1noc(C)c1S(=O)(=O)Nc1ccc2c(c1)C(=O)N([C@H](C)CO)C[C@H](C)[C@@H](CN(C)C(=O)Nc1ccc(C(F)(F)F)cc1)OCCCC[C@H](C)O2	114	0	0	101	0	0	?
CCOc1ccc(Nc2nc(CSc3nc4ccccc4c(=O)n3-c3ccccc3)cs2)cc1	-	0	-	-	-	-	-
C[C@@H]1CN([C@H](C)CO)S(=O)(=O)c2ccc(C#Cc3ccc(F)cc3)cc2O[C@H]1CN(C)S(=O)(=O)c1cn(C)cn1	0	0	0	-	-	-	-
O=C(Nc1ccccc1F)N1CCCCN2[C@@H](CO)[C@H](c3ccc(-c4cccnc4)cc3)[C@@H]2C1	102	-	0	106	0	0	34
C[C@@H]1CN([C@@H](C)CO)S(=O)(=O)c2ccc(C#Cc3ccccc3)cc2O[C@H]1CN(C)S(=O)(=O)c1ccccc1F	124	0	0	109	0	41	47
COc1ccc(Cl)cc1NC(=O)CN(C)S(=O)(=O)c1c(C)cc(C)cc1C	-	0	-	-	-	-	-
Cc1ccc(-c2nnc(SCC(=O)Nc3cccc([N+](=O)[O-])c3)n2-c2ccccc2)cc1Cl	-	0	-	-	-	-	-
CO[C@@H](CN(C)C(=O)Nc1ccc(Cl)cc1)[C@H](C)CN(Cc1ccccc1Cl)[C@@H](C)CO	0	0	0	-	-	-	-
C[C@@H]1CCCCO[C@@H](CN(C)Cc2ccc(C(F)(F)F)cc2)[C@@H](C)CN([C@@H](C)CO)C(=O)c2cc(NC(=O)Nc3ccc4c(c3)OCO4)ccc2O1	0	0	0	-	-	-	-
C[C@H](CO)N1C[C@H](C)[C@@H](CN(C)C(=O)Nc2ccc(C(F)(F)F)cc2)Oc2cc(-c3ccncc3)ccc2S1(=O)=O	103	0	0	110	0	0	48
CC(C)(O)C#Cc1ccc([C@H]2[C@@H](CO)N3CCCCN(C(=O)c4ccc(F)cc4)C[C@@H]23)cc1	0	-	0	-	-	-	-
Cc1ccc(-c2cc(C(=O)NCCCN3CCOCC3)c3cc(Br)ccc3n2)cc1	-	0	-	-	-	-	-
O=C(Nc1ccc(F)cc1)N1CCCCN2[C@H](C1)[C@@H](c1ccc(C#CC3CC3)cc1)[C@@H]2CO	99	-	0	101	104	0	105
CNC[C@@H]1Oc2cc(C#Cc3ccccc3OC)ccc2S(=O)(=O)N([C@H](C)CO)C[C@H]1C	102.5	0	0	102.0	0	0	102.6
Cc1ccc(CN2CCN(CCO)CC2)o1	-	0	-	-	-	-	-
O=C(Nc1ccc2c(c1)[C@@H]1C[C@H](CC(=O)N3CCc4ccccc4C3)O[C@@H](CO)[C@@H]1O2)Nc1ccccc1F	-	0	0	-	-	-	-
Cn1c(SCC(=O)c2cc(C(C)(C)C)c(O)c(C(C)(C)C)c2)nnc1-c1ccncc1	-	0	-	-	-	-	-
Cc1ccc(S(=O)(=O)Nc2ccc3c(c2)C(=O)N([C@H](C)CO)C[C@H](C)[C@@H](CN(C)S(=O)(=O)c2ccc(Cl)cc2)OCCCC[C@H](C)O3)cc1	0	0	0	-	-	-	-
CC(=O)c1ccc(NC(=O)CN(C)S(=O)(=O)c2ccc(Br)cc2)cc1	-	0	-	-	-	-	-
CO[C@@H]1CN(C)C(=O)c2cc(NC(=O)C3CC3)ccc2OC[C@H](C)N(Cc2cc(F)ccc2F)C[C@@H]1C	0	0	0	-	-	-	-
O=[N+]([O-])c1nn(-c2ccc(Cl)cc2)n(O)c1=NCC1CCCO1 (configuration not stated)	-	0	-	-	-	-	-
C[C@H](CO)N1C[C@H](C)[C@@H](CN(C)S(=O)(=O)c2ccccc2F)Oc2ncc(/C=C/c3ccccc3)cc2C1=O	126	0	0	101	0	0	0
CN(C)CC(=O)N1[C@@H]2c3ccc(-c4cccc(F)c4)c(=O)n3C[C@@H]2[C@@H](CO)[C@@H]1C(=O)NC1CCC1	0	-	0	-	-	-	-
Cc1ccccc1S(=O)(=O)N1CC[C@@H]2[C@H](CO)Nc3ccc(-c4ccc(C#N)cc4)cc3[C@@H]21	?	-	0	97.6	104.4	?	67.4
SMILES	T cruzi growth-1	IDH1 R132H inh	GASC1 inh	T cruzi growth-2	T cruzi growth-3	NIH3T3 tox	3T3 cytotox 2
C[C@@H]1CN([C@@H](C)CO)C(=O)Cc2cc(NC(=O)Nc3cccc4ccccc34)ccc2O[C@H]1CN(C)Cc1ccc2c(c1)OCO2	108.9	0	0	110.1	0	0	0
CN(Cc1nc(-c2ccccc2)no1)S(=O)(=O)c1ccccc1	-	0	-	-	-	-	-
C[C@@H]1CCCCO[C@H](CN(C)Cc2ccccc2)[C@@H](C)CN([C@H](C)CO)C(=O)c2cc(NS(=O)(=O)c3ccccc3)ccc2O1	0	0	0	-	-	-	-
COc1ccc(C#Cc2ccc([C@@H]3[C@H](CO)N4CCCCN(C(=O)Nc5ccc(F)cc5)C[C@@H]34)cc2)cc1	111	-	0	105	109	119	103
C[C@@H]1CN([C@H](C)CO)S(=O)(=O)c2ccc(C#Cc3ccccn3)cc2O[C@H]1CN(C)Cc1ccccc1	106	0	0	104	0	0	99
CC(C)CC#Cc1cnc2c(c1)C(=O)N([C@H](C)CO)C[C@@H](C)[C@@H](CN(C)Cc1ccc(F)cc1)O2	0	0	0	-	-	-	-
C[C@H](CO)N1C[C@H](C)[C@@H](CN(C)Cc2ccccc2)Oc2ncc(C#CCc3ccccc3)cc2C1=O	-	-	0	-	-	-	-
Cc1ccccc1S(=O)(=O)N1CC[C@@H]2[C@H]1c1cc(-c3ccc(C#N)cc3)ccc1N[C@@H]2CO	101.2	-	0	103.6	0	0	42.4
COc1cccc(NC(=O)N(C)C[C@@H]2Oc3cc(C#Cc4ccncc4)ccc3S(=O)(=O)N([C@H](C)CO)C[C@H]2C)c1	0	-	0	-	-	-	-
Cc1cc(C)nc(NS(=O)(=O)c2ccc(Nc3nc(-c4ccc(O)cc4)cs3)cc2)n1	-	0	-	-	-	-	-
C[C@H](CO)N1C[C@H](C)[C@@H](CN(C)Cc2ccc(-c3ccccc3)cc2)OCc2cnnn2CCCC1=O	?	-	0	0	0	0	51
COc1cccc(S(=O)(=O)N(C)C[C@@H]2OCc3cn(nn3)CCCC(=O)N([C@@H](C)CO)C[C@H]2C)c1	?	0	0	0	0	0	0
CC(C(=O)Nc1ccccc1Cl)N(c1ccc(Cl)cc1)S(C)(=O)=O (configuration not stated)	-	0	-	-	-	-	-
COc1cccc(-c2ccc([C@H]3[C@H]4CN(CC5CCOCC5)CCCCN4[C@H]3CO)cc2)c1	104	-	-	0	0	0	58
CCCN(C)C[C@H]1Oc2cc(/C=C/c3ccccc3)ccc2S(=O)(=O)N([C@H](C)CO)C[C@@H]1C	-	0	0	-	-	-	-
C[C@H]1CCCCO[C@H](CN(C)Cc2ccc(C(F)(F)F)cc2)[C@@H](C)CN([C@@H](C)CO)C(=O)c2cc(NC(=O)c3ccncc3)ccc2O1	98	-	0	103	0	0	106
Cc1ccc(-c2csc3ncnc(SCC(=O)Nc4ccc(S(N)(=O)=O)cc4)c23)cc1	-	0	-	-	-	-	-
Cc1cccc(OCC(=O)Nc2c[nH]c(=O)[nH]c2=O)c1C	-	0	-	-	-	-	-
CC(C)C(C(=O)OC1CSCC1NC(=O)c1ccccc1)N1C(=O)c2ccccc2C1=O (configuration not stated)	-	0	-	-	-	-	-
